Test results as given in ChEMBL document CHEMBL1140096, “Discovery of novel nitrobenzothiazole inhibitors for Mycobacterium tuberculosis ATP phosphoribosyl transferase (HisG) through virtual screening” (J Med Chem, 2008).
Active and inactive are the calls of the source. The calls are words filed in the database; no cut-off is given here.

How the values were obtained:
[1] = target: T1, ATP phosphoribosyltransferase (Mycobacterium tuberculosis) (UniProt P9WMN1); test: Inhibition of Mycobacterium tuberculosis HisG assessed as phosphoribosyl ATP production at 10 uM by spectrophotometry
T1 sequence (whole entry): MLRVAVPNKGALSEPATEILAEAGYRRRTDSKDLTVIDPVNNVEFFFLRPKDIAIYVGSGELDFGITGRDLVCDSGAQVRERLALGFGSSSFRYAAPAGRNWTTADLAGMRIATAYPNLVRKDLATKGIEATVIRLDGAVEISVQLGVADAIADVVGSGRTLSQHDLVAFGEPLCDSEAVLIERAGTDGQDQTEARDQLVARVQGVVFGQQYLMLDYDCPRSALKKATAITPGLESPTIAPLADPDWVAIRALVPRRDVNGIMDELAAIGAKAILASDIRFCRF

[2] = target: T2, ATP phosphoribosyltransferase (Mycobacterium tuberculosis, UniProt P9WMN1); test: Inhibition of Mycobacterium tuberculosis HisG assessed as phosphoribosyl ATP production by spectrophotometry
T2 sequence (P9WMN1 whole entry): T1 sequence (whole entry)

[3] = test system: Mycolicibacterium smegmatis; test: Antimycobacterial activity against Mycobacterium smegmatis ATCC 700084 at 12 ug/mL; format: functional, organism-based
Outline: (§1)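 M. smegmatis ATCC 700084 pre-grown 2 days in 7H9 with 0.2% glucose and 0.05% Tween80, then plated on 7H10 agar (0.2% glycerol) containing compound at 1, 3, 6, 12 or 25 μg/ml. Plates were incubated 4 days at 37 °C and growth was judged by inspection. Controls were no-compound and DMSO plates, plus kanamycin 25 μg/ml.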

[4] = test system: Mycolicibacterium smegmatis; test: Antimycobacterial activity against Mycobacterium smegmatis ATCC 700084 at 25 ug/mL; format: functional; outline: as §1
[5] = target: T1, ATP phosphoribosyltransferase (Mycobacterium tuberculosis); test: Inhibition of Mycobacterium tuberculosis HisG assessed as phosphoribosyl ATP production at 1 uM by spectrophotometry
[6] = Inhibition of Escherichia coli HisG

Row | SMILES | inhibition [1] [%] | IC50 [2] [µM] | further results
1 | Nc1nc(SCc2ccccc2)c(N)c(SCc2ccccc2)n1 | 48 | – | –
2 | O=[N+]([O-])c1ccc2c(/N=N/c3ccc4ccccc4c3O)c(O)cc(S(=O)(=O)O)c2c1 | 50 | 10 | –
3 | O=[N+]([O-])c1ccc(Nc2cc(Nc3cccc(O)c3)c3nonc3c2[N+](=O)[O-])c(O)c1 | 46 | 11.9 | Activity [3]: Active; inhibition at 25 µg/mL [4]: 100%
4 | O=C(NNC(=O)c1cc([N+](=O)[O-])cc([N+](=O)[O-])c1Br)Nc1ccccc1 | 71 | 5.5 | –
5 | O=C(CC(NC(=O)c1ccccc1)c1ccccc1)Nc1nc2ccc([N+](=O)[O-])cc2s1 (configuration not stated) | 71 | 6 | Ki [2]: 2 µM; inhibition [5]: 35%
6 | CCOC(=O)C(=O)Nc1nc2ccc([N+](=O)[O-])cc2s1 | 39 | 13.9 | –
7 | COc1ccc(COC(=O)C2=C(C)NC3=C(C(=O)CC(c4cccs4)C3)C2c2cccs2)cc1 (configuration not stated) | 50 | 10 | –
8 | O=C(CSc1nnc(-c2ccccc2)c(-c2ccccc2)n1)Cc1nccs1 | 76 | 4 | Ki [2]: 2 µM; inhibition [5]: 40%
9 | Cc1cc(/N=N/c2ccc(S(=O)(=O)O)cc2)c(N)c(/N=N/c2ccc(S(=O)(=O)O)cc2)c1N | 45 | – | –
10 | O=c1oc2ccccc2c(O)c1Cc1c(O)c2ccccc2oc1=O [DICUMAROL] | – | – | Ki [6]: 50 µM
11 | O=[N+]([O-])c1ccc(O)c([N+](=O)[O-])c1 [2,4-DINITROPHENOL] | – | – | Ki [6]: 50 µM
12 | COc1cc(C2C(C(=O)c3ccc(Cl)cc3)=C(O)C(=O)N2Cc2cccnc2)cc(OC)c1OC (configuration not stated) | 20 | – | –
13 | Oc1c(Cl)c(Cl)c(Cl)c(Cl)c1Cl [PENTACHLOROPHENOL] | – | – | Ki [6]: 50 µM
14 | CN(CC(=O)O)c1nc2cc([N+](=O)[O-])ccc2s1 | 15 | – | –
